The source made the active and inactive calls. No cut-off for these calls is given here.

Results on one compound are retold here after ChEMBL document CHEMBL4382270, “Total Synthesis and Biological Evaluation of Sericetin for Protection against Cisplatin-Induced Acute Kidney Injury” (J Nat Prod, 2018).

Series [1] relates to NRK-52E. The experiment in a line: Protection against cisplatin-induced cytotoxicity in rat NRK-52E cells assessed as increase in cell viability at 20 uM after 24 hrs by MTT assay. In kind it is functional, cell-based. Put shortly:
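NRK52E cells given test agent at 20 μM for 24 h, with or without cisplatin 30 μM. Vehicle is DMSO at 0.2% final. Viability read by MTT. Mean ± SEM, N = 3.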

For series [2], the system named is NRK-52E. The experiment in a line: Protection against cisplatin-induced cytotoxicity in rat NRK-52E cells assessed as improvement in morphological changes after 24 hrs by microscopic analysis. It counts as functional, cell-based. Put shortly: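 Cells (NRK-52E) exposed to test agent at 0, 1, 10 or 50 μM plus cisplatin 30 μM for 24 h. Morphology then examined by light microscopy.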

In series [3] the test system is NRK-52E. The experiment in a line: Protection against cisplatin-induced cytotoxicity in rat NRK-52E cells assessed as increase in cell viability after 24 hrs by MTT assay. In kind it is functional, cell-based. Put shortly: (§1)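 NRK-52E rat renal tubular epithelial cells (ATCC) exposed to test agent at 0, 1, 10 or 50 μM for 24 h, with or without cisplatin 30 μM (PBS stock). Viability measured by MTT. Mean ± SEM, N = 3.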
Background: Tetrazolium assays rely on reduction of a dye to a coloured formazan, in cell work by metabolically active cells.

In series [4] the test system is NRK-52E. The series can be described thus: Cytotoxicity against rat NRK-52E cells assessed as effect on cell viability at 1 to 50 uM after 24 hrs by MTT assay. It counts as cell-based. In a few lines:
as §1

Series [5] deals with NRK-52E. The series can be described thus: Protection against cisplatin-induced cell damage in rat NRK-52E cells assessed as reduction in reactive oxygen species generation at 10 uM after 24 hrs by DCF staining based fluorescence microscopic analysis. It counts as functional. Put shortly:
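NRK-52E cells co-treated with cisplatin 30 μM and test agent 10 μM for 24 h. ROS stained with CM-H2DCFDA (DCF) and imaged by fluorescence. Percent ROS derived from DCF signal by region-of-interest quantitation. Mean ± SEM, N = 3.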

In series [6] the test system is NRK-52E. The experiment in a line: Protection against cisplatin-induced cell damage in rat NRK-52E cells assessed as reversal of mitochondrial membrane potential loss at 10 uM after 24 hrs by JC1 staining based fluorescence microscopic analysis. In kind it is functional. In a few lines: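 After 24 h of cisplatin 30 μM with or without test agent 10 μM, NRK-52E cells stained with JC-1 and imaged by fluorescence microscopy. Red (aggregate) and green (monomer) signals quantified by ROI. Mean ± SEM, N = 3.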

Series [7] has as its system NRK-52E. The experiment in a line: Protection against cisplatin-induced apoptosis in rat NRK-52E cells assessed as reduction in cleaved caspase-3 level at 10 uM after 24 hrs by Western blot analysis. In kind it is functional, cell-based. In a few lines: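 NRK-52E cells given cisplatin 30 μM with or without test agent 10 μM for 24 h. Cleaved (active) caspase-3 detected by Western blot and quantified by densitometry. Mean ± SEM, N = 3.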
A general note: Immunoblotting shows a protein as a band on a membrane.

Series [8] relates to Rattus norvegicus. The experiment in a line: Protection against cisplatin-induced […] in Sprague-Dawley rat assessed as reduction in cleaved caspase-3 level in kidneys at 1 mg/kg pretreated for 24 hrs followed by cisplatin challenge and subsequent qd dosing for 5 days measured 7 days post cisplatin challenge by Western blot analysis. In kind it is functional, organism-based. Put shortly:
(§2)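 Male Sprague-Dawley rats (200 ± 10 g) received a single ip cisplatin dose of 6 mg/kg in saline. Test agent 1 mg/kg in 5% DMSO/0.9% saline given once 24 h before cisplatin, then daily for 5 days. Sacrifice on day 7. Read-outs: serum BUN and creatinine by clinical chemistry, kidney H&E histology, and cleaved caspase-3 by Western blot of kidney homogenate. N = 6/group.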

Series [9] has as its system Rattus norvegicus. The experiment in a line: Protection against cisplatin-induced […] in Sprague-Dawley rat assessed as reversal of histopathological changes in kidney at 1 mg/kg pretreated for 24 hrs followed by cisplatin challenge and subsequent qd dosing for 5 days measured 7 days post cisplatin challenge by H and E staining based light microscopic analysis. In kind it is functional, organism-based. In a few lines: as §2

Series [10] concerns Rattus norvegicus. The series can be described thus: Protection against cisplatin-induced acute liver injury in Sprague-Dawley rat assessed as restoration of serum BUN levels at 1 mg/kg pretreated for 24 hrs followed by cisplatin challenge and subsequent qd dosing for 5 days measured 7 days post cisplatin challenge. Conditions: in the assay text read “acute kidney injury” for “acute liver injury”. It counts as functional, organism-based. In a few lines:
as §2

Series [11] relates to Rattus norvegicus. The series can be described thus: Protection against cisplatin-induced acute liver injury in Sprague-Dawley rat assessed as restoration of serum creatinine levels at 1 mg/kg pretreated for 24 hrs followed by cisplatin challenge and subsequent qd dosing for 5 days measured 7 days post cisplatin challenge. It counts as functional, organism-based. The note with it: in the assay text read “acute kidney injury” for “acute liver injury”. In a few lines:
as §2

The nature of series [12]: Renal toxicity in Sprague-Dawley rat assessed as histopathological changes in kidney at 1 mg/kg administered once daily for 6 days by H and E staining based light microscopic analysis. It counts as organism-based. Conditions: in vivo, 144 h. Put shortly: (§3)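 Male Sprague-Dawley rats (200 ± 10 g) given test agent alone at 1 mg/kg in 5% DMSO/0.9% saline, once and then daily for 5 further days. Killed on day 7. Serum BUN and creatinine measured by clinical chemistry, and kidneys examined by H&E histology.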

Series [13] is described as follows: Renal toxicity in Sprague-Dawley rat assessed as change in serum BUN levels at 1 mg/kg administered once daily for 6 days. In kind it is organism-based. The note with it: in vivo, 144 h. Put shortly:
as §3

Series [14] in a line: Renal toxicity in Sprague-Dawley rat assessed as change in serum creatinine levels at 1 mg/kg administered once daily for 6 days. Conditions: in vivo, 144 h. In kind it is organism-based. Put shortly:
as §3

Regarding `CC(C)=CCOc1c2c(cc3oc(-c4ccccc4)c(OCc4ccccc4)c(=O)c13)OC(C)(C)C=C2`, the outcome in series [1], in series [5], in [6], in series [7], in [8] and in series [9] was Active. In addition, the result in series [10] and in series [11] was Active. In addition, the Activity result in series [2] was “Dose-dependent effect”; in [3], “Dose-dependent effect”; in [4] it was “Non-Toxic”; in [12] it was “Non-Toxic”; in [13], “Non-Toxic”; in series [14], “Non-Toxic”.
